Sampled rows, rich in hits. Any-hit rate of the full collection: about 4.7%.
MC4R barr agon: MC4R agonists recruiting beta-arrestin, primary screen, cell-based, luminescence, agonist arm of biased-ligand search. U2OS MC4R beta-arrestin complementation; percent of melanotan II response, DMSO zero. Melanocortin receptor 4 (Homo sapiens), P32245. activation, % at 8.9 µM. AID 540308, 2011. 360,000 compounds, 0.98% hits;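 active means activation above a per-plate cutoff, the mean activation of sample wells on that plate plus 3 SD, cut at about 8% in these data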
m5-HT2A agonist: mouse Htr2a agonists via beta-arrestin recruitment, primary screen, cell-based, luminescence | 5-hydroxytryptamine receptor 2A (Mus musculus), P35363 | CHO-K1 mHTR2A beta-arrestin complementation; percent of 30 µM serotonin response | activation, % at 7.6 µM | 360,000 compounds, 0.66% hits | AID 624169, 2012;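 active means activation above a run cutoff, the mean activation of all tested compounds plus 3 SD, cut at about 14% in these data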
Target sequence (P35363 whole entry, looked up): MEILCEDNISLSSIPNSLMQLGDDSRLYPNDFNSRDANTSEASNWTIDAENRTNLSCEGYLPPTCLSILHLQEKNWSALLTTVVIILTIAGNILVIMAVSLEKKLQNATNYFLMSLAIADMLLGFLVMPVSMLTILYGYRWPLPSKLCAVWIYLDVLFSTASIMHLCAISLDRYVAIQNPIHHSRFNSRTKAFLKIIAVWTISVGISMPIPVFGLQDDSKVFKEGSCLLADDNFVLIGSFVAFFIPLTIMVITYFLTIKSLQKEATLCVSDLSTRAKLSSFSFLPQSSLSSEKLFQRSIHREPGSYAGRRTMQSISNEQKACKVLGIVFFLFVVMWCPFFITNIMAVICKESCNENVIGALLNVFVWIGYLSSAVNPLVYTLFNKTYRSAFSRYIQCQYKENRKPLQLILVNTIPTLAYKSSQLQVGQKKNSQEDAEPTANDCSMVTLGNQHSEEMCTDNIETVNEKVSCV
AHR activator: AHR activators, primary screen, cell-based, luminescence, luciferase reporter, human | Aryl hydrocarbon receptor (Homo sapiens), P35869 | AHR-responsive luciferase reporter cells | activation, % at 5 µM | 320,000 compounds, 2.5% hits | AID 2796, 2010; in the data active means activation above about 47%
FXN GAA850 act: FXN promoter activators, primary screen, cell-based, luciferase luminescence, HEK293 lucGAA850; HEK293 lucGAA850 FXN promoter luciferase reporter, 24 h; percent of 10 µM SAHA response; activation, % at 6 µM; 360,000 compounds, 0.56% hits; AID 540364, 2011;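 active means activation above the average of all compounds screened plus 3 SD, cutoff fixed separately per campaign, cut at about 7.5% in these data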
MC4R antag cAMP: MC4R antagonists of cAMP signaling, primary screen, cell-based, TR-FRET, antagonist arm of biased-ligand search. MC4R-expressing cells, MTII-stimulated cAMP, LANCE TR-FRET. 360,000 compounds, 0.48% hits. inhibition, % at 6.5 µM. Melanocortin receptor 4 (Homo sapiens), P32245;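 active means inhibition above its plate's cutoff, the mean of tested wells on that plate plus 3 SD, cut at about 29% in these data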
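Material – human MC4R-expressing U2OS cells · Repeats – no replicates · Detection – TR-FRET with Eu-cAMP and labeled anti-cAMP, 671 nm · Times – compound 30 min, challenge 1 h, detection 1 h · Compound – single nominal compound dose of 6.5 µM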
OPRM1 ag: OPRM1 agonists via beta-arrestin recruitment, confirmation, counter-screen for mouse HTR2A agonist project, cell-based, luminescence, single concentration; shares compounds with m5-HT2A agonist; U2OS OPRM1 beta-arrestin PathHunter; DMSO 0%, DAMGO 9.3 µM 100%; activation, % at 9.3 µM; 2,300 compounds, 5.3% hits;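 active means mean activation above the mean of DMSO-only wells plus 3 SD, cut at about 0.5% in these data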
HTR2A ag conf: mouse HTR2A agonists, beta-arrestin recruitment, confirmation, cell-based, luminescence, CHO-K1 PathHunter, triplicate. shares compounds with m5-HT2A agonist. activation, % at 7.6 µM. 2,300 compounds, 19% hits. DMSO 0%, 30 µM serotonin 100%;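 active means mean activation across triplicates above the hit threshold derived in the original primary screen, cut at about 15% in these data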
Large screens that a line does not name were inactive (follow-up assays come after a bar, where shown).

CN(Cc1ccccc1)C(=O)COC(=O)c1cc(NS(=O)(=O)c2cccs2)ccc1O	m5-HT2A agonist 21.0 | OPRM1 ag inactive | HTR2A ag conf inactive
COc1ccc(OC)c(-c2cc(C(=O)NCCCn3ccnc3)no2)c1	none
Cc1ccc(-n2c(C)nnc2SCC(=O)N(C)c2c(N)n(Cc3ccccc3)c(=O)[nH]c2=O)cc1	m5-HT2A agonist 17.2 | OPRM1 ag inactive | HTR2A ag conf inactive
CCc1nc(Nc2ccccc2)c2oc3ccccc3c2n1	none
COCC(=O)Nc1sc2c(c1C(=O)OC)CCCC2	none
COCCN1CCN(Cc2nc(Cc3ccc(OC)c(OC)c3)no2)CC1	none
O=C(NC1CC1)C1=C[C@@H](c2ccccc2)C[C@@H](OCc2ccc(CO)cc2)O1	none
COc1ccc(-c2nc3n(c2C)CCC3)cc1	m5-HT2A agonist 23 | OPRM1 ag inactive | HTR2A ag conf 15
O=C(O)c1cccc(NC(=O)C23CC4CC(C2)CC(n2cnc(Cl)n2)(C4)C3)c1	none
COC(=O)C[C@H]1C[C@H]2c3cc(NC(=O)C4CCC4)ccc3O[C@H]2[C@H](CO)O1	none (no result: AHR activator)
COc1ccccc1CNS(=O)(=O)c1ccc2c(c1)NC(=O)CO2	m5-HT2A agonist 16 | OPRM1 ag inactive | HTR2A ag conf inactive
CCCCn1c(N)c(N(CCOC)C(=O)c2ccc(-c3ccc(C(C)=O)cc3)o2)c(=O)[nH]c1=O	m5-HT2A agonist 15.1 | OPRM1 ag inactive | HTR2A ag conf inactive
O=C1NC(c2ccccc2)=C(c2ccc3ccccc3n2)C(c2ccccc2)N1 (stereo not drawn)	none
COc1ccccc1CNC(=O)C1CCC(CNS(=O)(=O)c2ccc(F)cc2)CC1 (stereo not drawn)	m5-HT2A agonist 20.9 | OPRM1 ag inactive | HTR2A ag conf inactive
CC(CC(=O)Nc1nnc(CC(C)(C)C)s1)c1ccccc1 (stereo not drawn)	none
COCCN1C(=O)COc2ccccc2C1C(=O)Nc1c(C)cccc1C (stereo not drawn)	none (no result: MC4R barr agon, AHR activator, FXN GAA850 act, MC4R antag cAMP)
Brc1ccc(CN2CCN(c3ccccn3)CC2)s1	m5-HT2A agonist 29.5 | OPRM1 ag inactive | HTR2A ag conf 98.1
CCc1cc2c(SCc3ccc(C(=O)OC)o3)ncnc2s1	m5-HT2A agonist 14.6 | OPRM1 ag inactive | HTR2A ag conf inactive
O=C(CSc1nnc(C2CC2)n1Cc1ccccc1)N1CCNC1=O	none
CC(C)(CNC(=O)c1ccc(Br)o1)CNC(=O)c1ccc(Br)o1	none (no result: AHR activator)
c1ccc(N2CCN(Cc3ccc4c(c3)OCO4)CC2)nc1	m5-HT2A agonist 31.7 | OPRM1 ag inactive | HTR2A ag conf 113.2
Clc1cccc(-c2nnc(-c3ccno3)o2)c1	none
COc1ccc2c3n(nc2c1)CCN=C3c1ccc(Cl)cc1	m5-HT2A agonist 16.5 | OPRM1 ag inactive | HTR2A ag conf inactive
Cc1c(C(=O)Nc2ccccc2C(=O)N2CCOCC2)cccc1[N+](=O)[O-]	none
COc1cc2c3nnc(-c4ccc(F)cc4)c-3cn(Cc3ccccc3)c2cc1OC	m5-HT2A agonist 25 | OPRM1 ag inactive | HTR2A ag conf inactive
c1ccc(Cc2noc(CN3CCCC(CN4CCOCC4)C3)n2)cc1 (stereo not drawn)	m5-HT2A agonist 15 | OPRM1 ag inactive | HTR2A ag conf inactive
CC(/C=C/C1(O)C(C)CC(O)CC1(C)C)OC1OC(CO)C(O)C(O)C1O (stereo not drawn)	m5-HT2A agonist 38.7 | OPRM1 ag inactive | HTR2A ag conf inactive
COc1ccc(S(=O)(=O)N2CCC[C@H]2C(=O)N2CCC[C@H]2C(=O)NCc2ccc(F)cc2F)cc1C	none (no result: MC4R barr agon, AHR activator, FXN GAA850 act, MC4R antag cAMP)
OC1CCC2CN3CCc4c([nH]c5ccccc45)C3CC2C1 (stereo not drawn)	none (no result: AHR activator)
Cc1ccc(OCCNC(=O)CCNC(=O)c2ccc(Cl)cc2)cc1	none
COc1ccc(CC2SC(N)=NC2=O)cc1 (stereo not drawn)	none
C=C(C)c1cccc(C(C)(C)NC(=O)N2CCC(C)CC2)c1	m5-HT2A agonist 18.9 | OPRM1 ag inactive | HTR2A ag conf inactive
CCn1cc(C(=O)NCCCOC(C)C)c(=O)c2cc(S(=O)(=O)N3CCOCC3)ccc21	none
O=C(CN1C(=O)NC2(CCCC2)C1=O)OCc1c(F)cccc1Cl	m5-HT2A agonist 16.7 | OPRM1 ag inactive | HTR2A ag conf inactive
CCOc1ccccc1NC(=O)COC(=O)c1cnc(C)cn1	none
C/C(=N/NC(=O)c1nnn(-c2nonc2N)c1CSc1ccc(C)cc1)c1ccncc1	none (no result: AHR activator)
O=C(c1cccc(S(=O)(=O)NCc2ccccc2)c1)N1CCCCC1	m5-HT2A agonist 19 | OPRM1 ag inactive | HTR2A ag conf inactive
Cc1nc(NCCc2ccc(S(N)(=O)=O)cc2)c2c(C)c(C)sc2n1	m5-HT2A agonist 16 | OPRM1 ag inactive | HTR2A ag conf inactive
CNc1nc(Nc2ccc(C)c(Cl)c2)c2cnn(C)c2n1	none
COc1ccc(S(=O)(=O)N2CCCC(C(=O)NCc3ccccc3)C2)cc1 (stereo not drawn)	none
COc1ccc(-c2csc(C(C)(O)c3ccc(F)c(F)c3)n2)cc1 (stereo not drawn)	m5-HT2A agonist 15 (no result: AHR activator) | OPRM1 ag inactive | HTR2A ag conf inactive
CSCCCc1cn([C@@H](CO)C(=O)NCCCCCCCCCCC(=O)N2CCNCC2)nn1	m5-HT2A agonist 23.8 | OPRM1 ag inactive | HTR2A ag conf inactive
Cc1ccc(S(=O)(=O)N2CCCCC2)cc1NC(=O)c1nn(C)c(=O)c2ccccc12	none (no result: AHR activator)
CC1=CC(C)(C)NC(=S)N1c1ccc(N(C)C)cc1	none (no result: AHR activator)
COc1ccccc1-n1c(=O)c2c3c(sc2n2c(SC(C)C)nnc12)CCC3	m5-HT2A agonist 16 | OPRM1 ag inactive | HTR2A ag conf inactive
NC(=S)NC(c1ccccc1)c1ccncc1 (stereo not drawn)	none
COC(C(=O)NNS(=O)(=O)c1ccccc1[N+](=O)[O-])c1ccccc1 (stereo not drawn)	m5-HT2A agonist 18.4 (no result: AHR activator) | OPRM1 ag inactive | HTR2A ag conf inactive
O=C(O)c1ccc2c(c1Nc1ccccc1)C(=O)c1ccccc1C2=O	m5-HT2A agonist 27.1 | OPRM1 ag inactive | HTR2A ag conf inactive
COc1ccc2c(c1)oc(=O)c1ccccc12	none

Assay outcomes deposited in PubChem by The Scripps Research Institute Molecular Screening Center.
